Tests used:
Type in all cases: functional
MOLT-4 = test: Growth inhibition of human MOLT4 cells
Method in brief: (§1)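 NCI 60 cancer cell line screen run per the Developmental Therapeutics Program protocol. Dose–response curves were plotted against log10 drug concentration for each cell line within its subpanel, and mean graph midpoint values were calculated.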

HCC 2998 = test: Growth inhibition of human HCC2998 cells; method in brief: as §1
IGROV-1 = test: Growth inhibition of human IGROV1 cells; method in brief: as §1
MDA-MB-231 = test: Growth inhibition of human MDA-MB-231 cells; method in brief: as §1
A498 = test: Growth inhibition of human A498 cells; method in brief: as §1
HL-60(TB) = test: Growth inhibition of human HL-60(TB) cells
Method in brief: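 NCI 60-cell-line panel run under the Developmental Therapeutics Program protocol. Dose-response curves are plotted against log10 drug concentration for each cell line within its subpanel, and GI50 is read from these curves.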

HT-29 = test: Growth inhibition of human HT-29 cells; method in brief: as §1
SNB-19 = test: Growth inhibition of human SNB19 cells
Method in brief: (§2)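 Assayed in the NCI 60 human cancer cell line panel under the Developmental Therapeutics Program protocol. For each line, dose–response curves were plotted against log10 drug concentration. In the one-dose screen at 10^-5 M, growth was given as percent of untreated control cells, and mean graph midpoint values were averaged.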

SN12C = test: Growth inhibition of human SN12C cells; method in brief: as §2
SF-295 = test: Growth inhibition of human SF295 cells; method in brief: as §2
SK-MEL-28 = test: Growth inhibition of human SK-MEL-28 cells; method in brief: as §2
OVCAR-8 = test: Growth inhibition of human OVCAR8 cells; method in brief: as §1
MCF7 = test: Growth inhibition of human MCF7 cells; method in brief: as §1
OVCAR-5 = test: Growth inhibition of human OVCAR5 cells; method in brief: as §1
UACC-257 = test: Growth inhibition of human UACC257 cells; method in brief: as §2
NCI-H460 = test: Growth inhibition of human NCI-H460 cells; method in brief: as §1
SF-268 = test: Growth inhibition of human SF268 cells; method in brief: as §2
A549 = test: Growth inhibition of human A549 cells; method in brief: as §1
M14 = test: Growth inhibition of human M14 cells; method in brief: as §1
NCI/ADR-RES = test: Growth inhibition of human NCI/ADR-RES cells; method in brief: as §1
T47D = test: Growth inhibition of human T47D cells; method in brief: as §2
NCI-H226 = test: Growth inhibition of human NCI-H226 cells; method in brief: as §1
NCI-H322M = test: Growth inhibition of human NCI-H322M cells; method in brief: as §1
SW-620 = test: Growth inhibition of human SW620 cells; method in brief: as §2
Malme-3M = test: Growth inhibition of human MALME-3M cells; method in brief: as §1
MDA-MB-435 = test: Growth inhibition of human MDA-MB-435 cells; method in brief: as §1
CCRF-CEM = test: Growth inhibition of human CCRF-CEM cells; method in brief: as §1
DU-145 = test: Growth inhibition of human DU145 cells; method in brief: as §1
SR = test: Growth inhibition of human SR cells; method in brief: as §2
SNB-75 = test: Growth inhibition of human SNB75 cells; method in brief: as §2
HCT-15 = test: Growth inhibition of human HCT15 cells; method in brief: as §1
NCI-H23 = test: Growth inhibition of human NCI-H23 cells; method in brief: as §1
UACC-62 = test: Growth inhibition of human UACC62 cells; method in brief: as §2
K562 = test: Growth inhibition of human K562 cells; method in brief: as §1
COLO 205 = test: Growth inhibition of human COLO205 cells; method in brief: as §1
SK-MEL-5 = test: Growth inhibition of human SK-MEL-5 cells; method in brief: as §2
BT-549 = test: Antiproliferative activity against human BT549 cells assessed as cell growth at 10 uM; conditions: read-out: Activity
Method in brief: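 NCI 60 cell line panel, single-dose screen (10^-5 M) run by the developmental therapeutics program protocol. Results are given as growth percent of treated cells relative to untreated control cells for each line.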

[1] = read-out: LC50 (the source's name)

Compound: CCc1nc2ccc3c(c2[nH]1)C(=O)c1ccccc1C3=O
- GI50 (MOLT-4): 4.22 µM
- TGI (MOLT-4): > 100 µM
- CC50 (MOLT-4; [1]): > 100 µM
- GI50 (HCC 2998): 18.8 µM
- TGI (HCC 2998): > 100 µM
- CC50 (HCC 2998; [1]): > 100 µM
- GI50 (IGROV-1): 1.54 µM
- TGI (IGROV-1): 14.8 µM
- CC50 (IGROV-1; [1]): > 100 µM
- GI50 (MDA-MB-231): 8.86 µM
- TGI (MDA-MB-231): > 100 µM
- GI50 (A498): > 100 µM
- TGI (A498): > 100 µM
- CC50 (A498; [1]): > 100 µM
- GI50 (HL-60(TB)): 2.72 µM
- TGI (HL-60(TB)): 64.1 µM
- CC50 (HL-60(TB); [1]): > 100 µM
- GI50 (HT-29): 16.1 µM
- TGI (HT-29): > 100 µM
- CC50 (HT-29; [1]): > 100 µM
- GI50 (SNB-19): 18.1 µM
- TGI (SNB-19): > 100 µM
- CC50 (SNB-19; [1]): > 100 µM
- GI50 (SN12C): 13.6 µM
- TGI (SN12C): > 100 µM
- CC50 (SN12C; [1]): > 100 µM
- GI50 (SF-295): 4.15 µM
- TGI (SF-295): > 100 µM
- CC50 (SF-295; [1]): > 100 µM
- GI50 (SK-MEL-28): > 100 µM
- TGI (SK-MEL-28): > 100 µM
- CC50 (SK-MEL-28; [1]): > 100 µM
- GI50 (OVCAR-8): 23.2 µM
- TGI (OVCAR-8): > 100 µM
- CC50 (OVCAR-8; [1]): > 100 µM
- GI50 (MCF7): 13 µM
- TGI (MCF7): > 100 µM
- CC50 (MCF7; [1]): > 100 µM
- GI50 (OVCAR-5): 77.4 µM
- TGI (OVCAR-5): > 100 µM
- CC50 (OVCAR-5; [1]): > 100 µM
- GI50 (UACC-257): 47.2 µM
- TGI (UACC-257): > 100 µM
- CC50 (UACC-257; [1]): > 100 µM
- GI50 (NCI-H460): 5.27 µM
- TGI (NCI-H460): > 100 µM
- CC50 (NCI-H460; [1]): > 100 µM
- GI50 (SF-268): 20.3 µM
- TGI (SF-268): > 1000 µM
- CC50 (SF-268; [1]): > 100 µM
- GI50 (A549): 28.5 µM
- TGI (A549): > 100 µM
- CC50 (A549; [1]): > 100 µM
- GI50 (M14): 7.42 µM
- TGI (M14): > 100 µM
- CC50 (M14; [1]): > 100 µM
- GI50 (NCI/ADR-RES): 18.9 µM
- TGI (NCI/ADR-RES): > 100 µM
- CC50 (NCI/ADR-RES; [1]): > 100 µM
- GI50 (T47D): 3.3 µM
- TGI (T47D): > 100 µM
- GI50 (NCI-H226): 2.46 µM
- TGI (NCI-H226): > 100 µM
- CC50 (NCI-H226; [1]): > 100 µM
- GI50 (NCI-H322M): 4.87 µM
- TGI (NCI-H322M): > 100 µM
- CC50 (NCI-H322M; [1]): > 100 µM
- GI50 (SW-620): 19.8 µM
- TGI (SW-620): > 100 µM
- CC50 (SW-620; [1]): > 100 µM
- GI50 (Malme-3M): 8.55 µM
- TGI (Malme-3M): > 100 µM
- CC50 (Malme-3M; [1]): > 100 µM
- GI50 (MDA-MB-435): 30.3 µM
- TGI (MDA-MB-435): > 100 µM
- CC50 (MDA-MB-435; [1]): > 100 µM
- GI50 (CCRF-CEM): 16.5 µM
- TGI (CCRF-CEM): > 100 µM
- CC50 (CCRF-CEM; [1]): > 100 µM
- GI50 (DU-145): 9.43 µM
- TGI (DU-145): > 100 µM
- CC50 (DU-145; [1]): > 100 µM
- GI50 (SR): 6.71 µM
- TGI (SR): > 100 µM
- CC50 (SR; [1]): > 100 µM
- GI50 (SNB-75): 62.5 µM
- TGI (SNB-75): > 100 µM
- CC50 (SNB-75; [1]): > 100 µM
- GI50 (HCT-15): 3.39 µM
- TGI (HCT-15): > 100 µM
- CC50 (HCT-15; [1]): > 100 µM
- GI50 (NCI-H23): 12.1 µM
- TGI (NCI-H23): > 100 µM
- CC50 (NCI-H23; [1]): > 100 µM
- GI50 (UACC-62): 8.09 µM
- TGI (UACC-62): > 100 µM
- CC50 (UACC-62; [1]): > 100 µM
- GI50 (K562): > 100 µM
- TGI (K562): > 100 µM
- GI50 (COLO 205): 8.95 µM
- TGI (COLO 205): > 100 µM
- CC50 (COLO 205; [1]): > 100 µM
- GI50 (SK-MEL-5): 12.7 µM
- TGI (SK-MEL-5): 59.1 µM
- CC50 (SK-MEL-5; [1]): > 100 µM

Compound: Cc1ccc(-c2nc3ccc4c(c3[nH]2)C(=O)c2ccccc2C4=O)cc1
- growth at 10 µM (BT-549): 94.1%

From ChEMBL document CHEMBL1152649, “Synthesis, cytotoxicity and human telomerase inhibition activities of a series of 1,2-heteroannelated anthraquinones and anthra[1,2-d]imidazole-6,11-dione homologues” (2009)
